Test results: ChEMBL document CHEMBL4689842, “EUbOPEN Chemogenomics Library wave 1” (2021)
Values joined by “and” are separate entries in the source; they are usually repeats but may differ in a detail not shown here. Equal values may be shown once.

System: Fibroblast
Assay: Multiplex assay against human fibroblast
Assay type: toxicity, cell-based
Outline: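 At seeding, live cells were stained with Hoechst33342, BioTracker Green Microtubule Cytoskeleton Dye, MitoTracker Red and Annexin V Alexa Fluor 680. After compound addition they were imaged on a CQ1 microscope at 37°C and 5% CO2, and CellPathfinder machine-learning gating sorted them into Hoechst high-intensity objects or normal cells, with normal cells further split into healthy, pyknosed or fragmented nuclei and pyknosed cells into mitotic or apoptotic. Tubulin, mitochondrial-mass and membrane-permeability phenotypes are given as per cents of cells with healthy nuclei.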

[1] = 12 h, 1 µM, compound concentration 1 uM, replicate 1
[2] = 12 h, 1 µM, compound concentration 1 uM, replicate 2
[3] = 24 h, 1 µM, compound concentration 1 uM, replicate 1
[4] = 24 h, 1 µM, compound concentration 1 uM, replicate 2
[5] = 12 h, 10 µM, compound concentration 10 uM, replicate 1
[6] = 12 h, 10 µM, compound concentration 10 uM, replicate 2
[7] = 24 h, 10 µM, compound concentration 10 uM, replicate 1
[8] = 24 h, 10 µM, compound concentration 10 uM, replicate 2
[9] = 48 h, 1 µM, compound concentration 1 uM, replicate 1
[10] = 48 h, 1 µM, compound concentration 1 uM, replicate 2
[11] = 48 h, 10 µM, compound concentration 10 uM, replicate 1
[12] = 48 h, 10 µM, compound concentration 10 uM, replicate 2

Cn1cc(C2=C(c3cn(C4CCN(Cc5ccccn5)CC4)c4ccccc34)C(=O)NC2=O)c2ccccc21 [ENZASTAURIN]
Population Apoptotic (%) [1]: 79% and 42%
Population Fragmented Nuclei (%) [1]: 34% and 40%
Population Healthy Nuclei (%) [1]: 49% and 35%
Population Membrane Permeable-Phenotype (%) [1]: 8% and 7%
Population Mitotic Cells (%) [1]: 20% and 57%
Population Normal (%) [1]: 84% and 33%
Population Pyknosed Nuclei (%) [1]: 15% and 23%
Total Cell Count [1]: 220 and 479
Population Apoptotic (%) [2]: 66% and 55%
Population Fragmented Nuclei (%) [2]: 70% and 45%
Population Healthy Nuclei (%) [2]: 19% and 34%
Population Hoechst High Intensity Objects (%) [2]: 30% and 51%
Population Membrane Permeable-Phenotype (%) [2]: 16% and 0%
Population Mitochondria Different-Phenotype (%) [2]: 25% and 60%
Population Mitotic Cells (%) [2]: 33% and 44%
Population Normal (%) [2]: 69% and 48%
Population Pyknosed Nuclei (%) [2]: 9% and 20%
Total Cell Count [2]: 88 and 91
Population Apoptotic (%) [3]: 64% and 73%
Population Fragmented Nuclei (%) [3]: 47% and 27%
Population Healthy Nuclei (%) [3]: 23% and 58%
Population Membrane Permeable-Phenotype (%) [3]: 6% and 3%
Population Mitotic Cells (%) [3]: 35% and 26%
Population Normal (%) [3]: 28% and 83%
Population Pyknosed Nuclei (%) [3]: 28% and 13%
Total Cell Count [3]: 427 and 225
Population Apoptotic (%) [4]: 33% and 90%
Population Fragmented Nuclei (%) [4]: 67% and 50%
Population Healthy Nuclei (%) [4]: 26% and 19%
Population Hoechst High Intensity Objects (%) [4]: 34% and 50%
Population Membrane Permeable-Phenotype (%) [4]: 7% and 14%
Population Normal (%) [4]: 65% and 49%
Total Cell Count [4]: 75 and 73

O=C(NCCN1CCOCC1)c1ccc2c(c1)C(=O)c1ccc(Nc3ccc(F)c(NC(=O)c4ccccc4)c3)cc1CC2 [FS-694]
Population Apoptotic (%) [5]: 65% and 38%
Population Fragmented Nuclei (%) [5]: 35% and 51%
Population Healthy Nuclei (%) [5]: 49% and 32%
Population Mitotic Cells (%) [5]: 34% and 61%
Population Normal (%) [5]: 81% and 29%
Population Pyknosed Nuclei (%) [5]: 14%
Population Tubulin-Different-Phenotype (%) [5]: 20% and 24%
Total Cell Count [5]: 371 and 970
Population Apoptotic (%) [6]: 72% and 68%
Population Fragmented Nuclei (%) [6]: 57%
Population Healthy Nuclei (%) [6]: 27% and 29%
Population Hoechst High Intensity Objects (%) [6]: 44% and 82%
Population Membrane Permeable-Phenotype (%) [6]: 21% and 20%
Population Mitochondria Different-Phenotype (%) [6]: 15% and 0%
Population Mitotic Cells (%) [6]: 27% and 31%
Population Pyknosed Nuclei (%) [6]: 15% and 13%
Population Apoptotic (%) [7]: 44% and 59%
Population Fragmented Nuclei (%) [7]: 50% and 35%
Population Healthy Nuclei (%) [7]: 36% and 50%
Population Membrane Permeable-Phenotype (%) [7]: 8%
Population Mitochondria Different-Phenotype (%) [7]: 13% and 7%
Population Mitotic Cells (%) [7]: 55% and 40%
Population Normal (%) [7]: 34% and 80%
Population Pyknosed Nuclei (%) [7]: 13% and 14%
Population Tubulin-Different-Phenotype (%) [7]: 25% and 24%
Total Cell Count [7]: 927 and 391
Population Apoptotic (%) [8]: 80% and 55%
Population Fragmented Nuclei (%) [8]: 43% and 57%
Population Healthy Nuclei (%) [8]: 40% and 27%
Population Hoechst High Intensity Objects (%) [8]: 50% and 77%
Population Membrane Permeable-Phenotype (%) [8]: 16% and 15%
Population Mitochondria Different-Phenotype (%) [8]: 20% and 0%
Population Mitotic Cells (%) [8]: 20% and 44%
Population Normal (%) [8]: 50% and 22%
Population Pyknosed Nuclei (%) [8]: 16% and 15%
Population Tubulin-Different-Phenotype (%) [8]: 20% and 9%

CC[C@H](C)C(=O)O[C@H]1C[C@@H](C)C=C2C=C[C@H](C)[C@H](CC[C@@H]3C[C@@H](O)CC(=O)O3)[C@H]21 [LOVASTATIN]
Population Apoptotic (%) [1]: 63%
Population Fragmented Nuclei (%) [1]: 33%
Population Healthy Nuclei (%) [1]: 35%
Population Hoechst High Intensity Objects (%) [1]: 13%
Population Membrane Permeable-Phenotype (%) [1]: 23%
Population Mitochondria Different-Phenotype (%) [1]: 14%
Population Mitotic Cells (%) [1]: 36%
Population Normal (%) [1]: 86%
Population Pyknosed Nuclei (%) [1]: 31%
Population Tubulin-Different-Phenotype (%) [1]: 42%
Total Cell Count [1]: 69
Population Apoptotic (%) [2]: 25%
Population Fragmented Nuclei (%) [2]: 22%
Population Healthy Nuclei (%) [2]: 68%
Population Hoechst High Intensity Objects (%) [2]: 11%
Population Membrane Permeable-Phenotype (%) [2]: 3%
Population Mitochondria Different-Phenotype (%) [2]: 6%
Population Mitotic Cells (%) [2]: 75%
Population Normal (%) [2]: 88%
Population Pyknosed Nuclei (%) [2]: 8%
Population Tubulin-Different-Phenotype (%) [2]: 3%
Total Cell Count [2]: 87
Population Apoptotic (%) [5]: 50%
Population Fragmented Nuclei (%) [5]: 33%
Population Healthy Nuclei (%) [5]: 45%
Population Hoechst High Intensity Objects (%) [5]: 13%
Population Membrane Permeable-Phenotype (%) [5]: 22%
Population Mitochondria Different-Phenotype (%) [5]: 13%
Population Mitotic Cells (%) [5]: 50%
Population Normal (%) [5]: 86%
Population Pyknosed Nuclei (%) [5]: 22%
Population Tubulin-Different-Phenotype (%) [5]: 42%
Total Cell Count [5]: 115
Population Apoptotic (%) [6]: 100%
Population Fragmented Nuclei (%) [6]: 4%
Population Healthy Nuclei (%) [6]: 90%
Population Hoechst High Intensity Objects (%) [6]: 8%
Population Membrane Permeable-Phenotype (%) [6]: 10%
Population Mitochondria Different-Phenotype (%) [6]: 12%
Population Mitotic Cells (%) [6]: 0%
Population Normal (%) [6]: 91%
Population Pyknosed Nuclei (%) [6]: 4%
Population Tubulin-Different-Phenotype (%) [6]: 20%
Total Cell Count [6]: 54
Population Apoptotic (%) [3]: 44%
Population Fragmented Nuclei (%) [3]: 36%
Population Healthy Nuclei (%) [3]: 47%
Population Hoechst High Intensity Objects (%) [3]: 11%
Population Membrane Permeable-Phenotype (%) [3]: 11%
Population Mitochondria Different-Phenotype (%) [3]: 15%
Population Mitotic Cells (%) [3]: 55%
Population Normal (%) [3]: 88%
Population Pyknosed Nuclei (%) [3]: 16%
Population Tubulin-Different-Phenotype (%) [3]: 38%
Total Cell Count [3]: 62
Population Apoptotic (%) [4]: 40%
Population Fragmented Nuclei (%) [4]: 22%
Population Healthy Nuclei (%) [4]: 70%
Population Hoechst High Intensity Objects (%) [4]: 9%
Population Membrane Permeable-Phenotype (%) [4]: 0%
Population Mitochondria Different-Phenotype (%) [4]: 4%
Population Mitotic Cells (%) [4]: 60%
Population Normal (%) [4]: 90%
Population Pyknosed Nuclei (%) [4]: 7%
Population Tubulin-Different-Phenotype (%) [4]: 4%
Total Cell Count [4]: 93
Population Apoptotic (%) [7]: 43%
Population Fragmented Nuclei (%) [7]: 26%
Population Healthy Nuclei (%) [7]: 48%
Population Hoechst High Intensity Objects (%) [7]: 14%
Population Membrane Permeable-Phenotype (%) [7]: 19%
Population Mitochondria Different-Phenotype (%) [7]: 10%
Population Mitotic Cells (%) [7]: 56%
Population Normal (%) [7]: 85%
Population Pyknosed Nuclei (%) [7]: 24%
Population Tubulin-Different-Phenotype (%) [7]: 28%
Total Cell Count [7]: 110
Population Apoptotic (%) [8]: 28%
Population Fragmented Nuclei (%) [8]: 8%
Population Healthy Nuclei (%) [8]: 79%
Population Hoechst High Intensity Objects (%) [8]: 7%
Population Membrane Permeable-Phenotype (%) [8]: 8%
Population Mitochondria Different-Phenotype (%) [8]: 4%
Population Mitotic Cells (%) [8]: 71%
Population Normal (%) [8]: 92%
Population Pyknosed Nuclei (%) [8]: 11%
Population Tubulin-Different-Phenotype (%) [8]: 23%
Total Cell Count [8]: 74
Population Apoptotic (%) [9]: 66%
Population Fragmented Nuclei (%) [9]: 55%
Population Healthy Nuclei (%) [9]: 39%
Population Hoechst High Intensity Objects (%) [9]: 9%
Population Membrane Permeable-Phenotype (%) [9]: 26%
Population Mitochondria Different-Phenotype (%) [9]: 0%
Population Mitotic Cells (%) [9]: 33%
Population Normal (%) [9]: 90%
Population Pyknosed Nuclei (%) [9]: 5%
Population Tubulin-Different-Phenotype (%) [9]: 39%
Total Cell Count [9]: 64
Population Apoptotic (%) [10]: 33%
Population Fragmented Nuclei (%) [10]: 17%
Population Healthy Nuclei (%) [10]: 73%
Population Hoechst High Intensity Objects (%) [10]: 7%
Population Membrane Permeable-Phenotype (%) [10]: 23%
Population Mitochondria Different-Phenotype (%) [10]: 6%
Population Mitotic Cells (%) [10]: 66%
Population Normal (%) [10]: 92%
Population Pyknosed Nuclei (%) [10]: 9%
Population Tubulin-Different-Phenotype (%) [10]: 23%
Total Cell Count [10]: 69
Population Apoptotic (%) [11]: 71%
Population Fragmented Nuclei (%) [11]: 58%
Population Healthy Nuclei (%) [11]: 33%
Population Hoechst High Intensity Objects (%) [11]: 20%
Population Membrane Permeable-Phenotype (%) [11]: 19%
Population Mitochondria Different-Phenotype (%) [11]: 3%
Population Mitotic Cells (%) [11]: 28%
Population Normal (%) [11]: 80%
Population Pyknosed Nuclei (%) [11]: 7%
Population Tubulin-Different-Phenotype (%) [11]: 29%
Total Cell Count [11]: 115
Population Fragmented Nuclei (%) [12]: 37%
Population Healthy Nuclei (%) [12]: 52%
Population Hoechst High Intensity Objects (%) [12]: 15%
Population Membrane Permeable-Phenotype (%) [12]: 14%
Population Mitochondria Different-Phenotype (%) [12]: 2%
Population Normal (%) [12]: 84%
Population Pyknosed Nuclei (%) [12]: 10%
Population Tubulin-Different-Phenotype (%) [12]: 34%
Total Cell Count [12]: 79
